Screening data deposited in PubChem BioAssay by The Scripps Research Institute Molecular Screening Center.
ABHD4 inh = ABHD4 inhibitors, primary screen, biochemical, fluorescence polarization, mouse; AID 720543, 2013; (Lyso)-N-acylphosphatidylethanolamine lipase (Mus musculus), Q8VD66; inhibition, % at 8.92 µM; 370,000 tested, 0.54% active; purified mABHD4, FP-Rh probe fluorescence polarization;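 active = inhibition exceeding the mean over every tested compound plus 3 SD, cut at about 30% in these data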;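 note: 0% = plate median of compound wells and 100% = S159A mutant with DMSO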
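system = mouse ABHD4 enzyme, wild type | medium = HEPES pH 7.0, NaCl, Pluronic buffer | also added = FP-Rh probe | incubation = Enzyme–compound pre-incubation 45 min, then probe 60 min, both 25 °C | technique = fluorescence polarization, excitation 525 nm, emission 598 nm, BODIPY TMR filters | controls = S159A mutant high control, sample median low control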
PRMT1 inh = PRMT1 methyltransferase inhibitors, primary screen, biochemical, fluorescence polarization | Protein arginine N-methyltransferase 1 (Homo sapiens), Q99873 | recombinant PRMT1, activity-based probe fluorescence polarization | inhibition, % at 2.79 µM | 370,000 tested, 1.3% active;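 active = inhibition above about 21% made by adding two undisclosed values, limit read from the data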
SIAE primary = human SIAE inhibitors, primary screen, biochemical, fluorescence polarization, FP-Rh probe, 1536-well HTS | Sialate O-acetylesterase (Homo sapiens), Q9HAT2 | SIAE FP-Rh probe binding | inhibition, % at 9.66 µM | 370,000 tested, 0.69% active;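 active = inhibition above a cutoff: mean of compounds within the control limits plus 3 SD of those, cut at about 17% in these data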;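 note: 0% = plate median of compound wells and 100% = probe without SIAE protein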
HTRA1 inh = HTRA1 serine protease inhibitors, primary screen, biochemical, fluorescence polarization, HTS; inhibition, % at 5.96 µM; 340,000 tested, 0.5% active; Q92743; recombinant HTRA1, FP-rhodamine activity-based probe; in the data active = inhibition above about 36%;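 note: 0% = enzyme with DMSO and 100% = wells lacking enzyme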
Target sequence (Q92743 whole entry, looked up): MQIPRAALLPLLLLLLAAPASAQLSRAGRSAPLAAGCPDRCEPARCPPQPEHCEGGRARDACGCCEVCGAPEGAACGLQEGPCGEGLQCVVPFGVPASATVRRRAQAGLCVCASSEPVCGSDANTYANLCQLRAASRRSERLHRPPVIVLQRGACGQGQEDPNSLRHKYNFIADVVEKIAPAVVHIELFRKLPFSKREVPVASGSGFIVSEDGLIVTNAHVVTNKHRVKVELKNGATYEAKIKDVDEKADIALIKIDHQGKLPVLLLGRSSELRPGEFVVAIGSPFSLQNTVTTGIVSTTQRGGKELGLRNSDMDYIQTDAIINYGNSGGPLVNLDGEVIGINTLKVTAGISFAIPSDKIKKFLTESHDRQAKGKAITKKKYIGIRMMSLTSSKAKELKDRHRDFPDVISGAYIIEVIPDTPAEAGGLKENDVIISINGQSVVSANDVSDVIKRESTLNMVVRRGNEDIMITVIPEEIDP
TCR-CD3 inh = inhibitors of human TCR-CD3 interaction, primary screen, biochemical, fluorescence, TAMRA-labeled TCR probe; inhibition, % at 9.4 µM; T-cell receptor (TCR); AID 651800, 2012; 360,000 tested, 0.37% active; in the data active = inhibition above about 19%;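 note: recombinant mutant TCR 2C K166C tagged with TAMRA read by polarization; 0% = receptor in buffer alone and 100% = receptor with positive control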
HTRA1 inh conf = HTRA1 protease inhibitors, retest, confirmation, biochemical, fluorescence polarization; shares compounds with HTRA1 inh; 1,600 tested, 66% active; inhibition, % at 5.96 µM; recombinant HTRA1, FP-rhodamine activity-based probe;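 active = mean inhibition over three repeats above a set limit taken from the earlier primary screen, cut at about 37% in these data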;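 note: 0% = HTRA1 with DMSO and 100% = wells lacking HTRA1; inhibitors block probe binding so polarization drops and inhibition rises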
Active calls of the source: *; . = no result shown. Shown are actives, neighbours in structure and some others; about 2.5% of the full set was active somewhere.

SMILES	ABHD4 inh	PRMT1 inh	SIAE primary	HTRA1 inh	TCR-CD3 inh	HTRA1 inh conf
Nc1ccc(O)c([N+](=O)[O-])c1	28	8	-1	5	12	.
CCCCC(=O)NC(c1ccco1)c1cc(Cl)c2cccnc2c1O (stereo unspecified)	12	-2	11	59*	-2	65*
Cc1c(N=C2C=CC(=O)c3ccccc32)c(=O)n(-c2ccccc2)n1C	10	7	7	37*	2	33
O=S(=O)(c1cccnc1)N1CCn2cccc2C1c1ccccc1F (stereo unspecified)	3	4	5	77*	4	29
O=C1C=C(Nc2ccc(O)cc2)C(=O)c2ccccc21	14	1	7	37*	3	30
COc1ccccc1/C=C1\SC(=S)N(CCC(=O)NNC(=O)c2ccccc2O)C1=O	.	.	.	39*	.	68*
S=c1[nH]nc(-c2cc(-c3ccccc3)n[nH]2)n1N=Cc1cccc(Oc2ccccc2)c1	-5	9	-7	.	.	.
COc1cccc(N=Nc2ccc3cccnc3c2O)c1	21	-6	12	77*	6	77*
CN1C2=N[C@H](c3ccccc3)CC(=O)N2/C(=C\c2ccccc2)C1Cc1ccccc1 (stereo partly specified)	-2	-2	13	.	.	.
O=C(Oc1ccc(Cl)c2cccnc12)c1ccco1	0	2	1	72*	0	76*
CC(=O)N1c2ccccc2C(=O)NCC1C(=O)NC(C)(C)C (stereo unspecified)	-7	4	1	.	.	.
CCN(CC)CCn1c(SCC(=O)Nc2cccc(OC)c2)nc2c(sc3ccccc32)c1=O	-10	19	-3	-21	4	.
Cc1ccc(C(=O)CNc2cccc([N+](=O)[O-])c2)cc1	2	0	-2	-9	4	.
c1ccc(-c2c[nH]c3cccc(C4CCCCC4)c23)cc1	4	3	8	.	.	.
CCC1(C(=O)OC)NC(c2ccco2)C2C(=O)N(c3ccccc3)C(=O)C21 (stereo unspecified)	-2	2	0	3	1	.
Cc1cccc(Oc2coc3cc(O)ccc3c2=O)c1	0	0	-5	1	4	.
c1ccc(-c2nnc(-c3ccccn3)nc2NC2CCCCC2)cc1	5	-2	-1	65*	0	80*
Cn1nnnc1N=N/C(=N/Nc1ccccc1)c1ccccc1	19	-1	3	42*	-5	34
CN(C)CCCNC(=O)C[C@H]1C[C@H](C(=O)N2CCCCC2)[C@@]2(CCc3ccccc3)c3[nH]c4cc(-c5ccco5)ccc4c3CCN2C1=O	20	-1	-1	21	4	.
Nc1ccccc1NC1CCCCC1	14	8	9	41*	9	48*
O=C(/C=C/c1ccccc1Cl)c1ccccc(=O)c1O	25	10	9	44*	8	46*
COc1cc(NCCCCCCN)c2ncccc2c1OC	40*	4	7	38*	14	39*
Cc1cc(NS(=O)(=O)c2ccc(NC(=O)/C=C/c3ccccc3)cc2)nc(C)n1	-17	-3	-3	-7	-1	.
Cc1cccc(NC(=S)N/N=C/c2ccc([N+](=O)[O-])s2)c1	-3	1	10	60*	-9	67*
O=C(NN=C1CCN(Cc2ccccc2)CC1)c1ccccc1O	6	-2	2	13	18	.
SMILES	ABHD4 inh	PRMT1 inh	SIAE primary	HTRA1 inh	TCR-CD3 inh	HTRA1 inh conf
CCOC(=O)[C@@]12CN(C(=O)OC(C)(C)C)CC=C1N(Cc1ccc(OC)cc1)C(=O)[C@H]2CC(=O)NCC1CCCCC1	10	1	1	.	.	.
c1ccc(CNc2ccc(N3CCOCC3)cc2)cc1	26	8	14	52*	1	17
COC(=O)c1cc(-c2cc(F)cc(OC)c2)c(=O)n2c1CCC2	1	-4	6	.	.	.
CN=c1scc(-c2ccco2)n1/N=C/c1ccc(O)c(O)c1	40*	9	-2	74*	15	73*
O=C(N[C@H](Cc1ccccc1)C(=O)N1CCN(c2ccc(Cl)cn2)CC1)[C@H]1O[C@@H](n2ccc(=O)[nH]c2=O)[C@H](O)[C@@H]1O	-2	-5	14	.	1	.
O=C(NOCc1ccccc1)OCc1ccccc1	-11	0	-6	4	1	.
